In the library only some 3.1% were active in any assay of this set; here they are far more common.
HCV core dimer: HCV core protein dimerization inhibition; TR-FRET GST/Flag-core106 dimerization, 1536-well; inhibition, % at 5 µM; hit rate 0.33% among 300,000; AID 1899;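 active = inhibition above the mean of all tested compounds plus 3 SD, set per screening campaign, cut at about 45% in these data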
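test system = GST/Flag-tagged HCV core106 proteins | probe or stimulus = Eu donor and XL665 acceptor anti-tag antibodies | times = compound-protein-antibody incubation 4 h at 22.5 °C | signal = TR-FRET, excitation 340 nm, emission 617 and 671 nm | measure = percent inhibition of core106 dimerization signal | controls = wells lacking GST-core106 and wells with excess unlabelled core106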
IMP-1 inh-1: blocks Pseudomonas aeruginosa IMP-1 metallo-beta-lactamase; hit rate 0.45% among 290,000; inhibition, % at 5.6 µM; AID 1556; purified IMP-1, nitrocefin hydrolysis, epi-absorbance fluorescence;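 active = inhibition above the mean plus 3 SD of all compounds in the same screening run, cut at about 4.5% in these data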
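Assay system: purified IMP-1; Quantity: IMP-1 0.2 nM before substrate addition; Medium: HEPES buffer pH 7.1 with ZnSO4 and Brij 35; Incubation: 15 min enzyme–compound preincubation, then 25 min nitrocefin reaction, 25 °C; Signal: fluorescence quenching readout, ex 480/em 530 nm; Controls: DMSO with and without IMP-1; Repeats: singlicate testing.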
HCV NS3 hel inh: blocks Hepatitis C virus NS3 helicase unwinding. NS3 helicase DNA unwinding, Cy5 molecular beacon fluorescence. inhibition, % at 10.9 µM. hit rate 0.56% among 290,000;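 active = inhibition above the mean of all tested compounds plus 3 SD, set per campaign, cut at about 35% in these data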
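System: HCV NS3 helicase fragment; control set: DMSO and thioflavine S; technique: Cy5 fluorescence at 0 and 60 min, beacon hairpin quenching; reagent: beacon DNA duplex substrate plus ATP; replicates: singlicate; schedule: 1 h reaction at 25 °C, ATP-initiated; medium: MOPS buffer pH 6.5 with MgCl2, DTT, Tween20, BSA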
UBC9 SUMO inh: SUMOylation inhibition. HTRF SUMOylation assay, SAE1/SAE2 + UBC9, in vitro. inhibition, % at 35 µM. hit rate 0.36% among 290,000; in the data active = inhibition above about 50%, passing the limit was not always enough
Target sequence (P63279 whole entry, looked up): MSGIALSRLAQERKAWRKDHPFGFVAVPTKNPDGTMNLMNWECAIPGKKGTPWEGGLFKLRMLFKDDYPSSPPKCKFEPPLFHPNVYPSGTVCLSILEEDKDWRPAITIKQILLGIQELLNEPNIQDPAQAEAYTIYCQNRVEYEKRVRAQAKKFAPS
PHOSPHO1 inh: PHOSPHO1 (human) inhibition; recombinant PHOSPHO1, absorbance phosphatase assay; inhibition, % at 13.3 µM; hit rate 1.1% among 290,000; AID 1565; in the data active = inhibition above about 60%
Target sequence (Q8TCT1 whole entry, looked up): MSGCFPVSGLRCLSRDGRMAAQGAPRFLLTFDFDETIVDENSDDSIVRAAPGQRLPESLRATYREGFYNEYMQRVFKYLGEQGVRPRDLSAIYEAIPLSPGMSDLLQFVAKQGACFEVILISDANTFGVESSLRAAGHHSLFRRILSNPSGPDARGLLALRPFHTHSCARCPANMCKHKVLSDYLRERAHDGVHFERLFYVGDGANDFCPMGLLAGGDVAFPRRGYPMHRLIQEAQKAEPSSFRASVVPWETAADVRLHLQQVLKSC
VIM-2 inhibitor: inhibitors of Pseudomonas aeruginosa VIM-2 metallo-beta-lactamase. purified VIM-2, nitrocefin hydrolysis, epi-absorbance fluorescence. inhibition, % at 5.6 µM. hit rate 0.89% among 290,000. AID 1527;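 active = inhibition above the mean of all tested compounds plus 3 SD, cutoff set per screening run, cut at about 7.5% in these data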;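 note: red hydrolysis product quenches plate fluorescence so inhibitors raise well fluorescence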
IMP-1 inh-2: IMP-1 inhibition, counter-screen for VIM-2 inhibitors; 1,300 tested, under 10 active; shares compounds with VIM-2 inhibitor; inhibition, % at 5.6 µM; purified IMP-1, nitrocefin hydrolysis, epi-absorbance fluorescence; call rule not given here
VIM-2 FRET ctr: VIM-2 FRET inhibition, artifact counter-screen; AID 1857; hit rate 23% among 1,300; inhibition, % at 5.6 µM; purified VIM-2, CCF2 FRET substrate hydrolysis; shares compounds with VIM-2 inhibitor;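 active = inhibition above the mean of all tested compounds plus 3 SD, cut at about 19% in these data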
TEM-1 counter: selectivity counter-screen for VIM-2 inhibitors: E. coli TEM-1 inhibitors | shares compounds with VIM-2 inhibitor | hit rate 3% among 1,300 | inhibition, % at 5.6 µM | Purified TEM-1, nitrocefin hydrolysis, epi-absorbance fluorescence;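 active = inhibition above that campaign's mean inhibition plus 3 SD, cut at about 0.46% in these data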
Target sequence (P62593 whole entry, looked up): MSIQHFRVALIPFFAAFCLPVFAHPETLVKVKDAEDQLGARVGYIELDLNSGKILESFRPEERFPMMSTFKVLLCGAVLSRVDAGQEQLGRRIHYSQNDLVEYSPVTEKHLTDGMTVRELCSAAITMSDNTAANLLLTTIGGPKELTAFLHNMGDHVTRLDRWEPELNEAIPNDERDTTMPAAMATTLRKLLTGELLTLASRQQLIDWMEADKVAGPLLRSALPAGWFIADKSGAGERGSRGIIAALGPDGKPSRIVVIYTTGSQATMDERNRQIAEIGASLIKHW
VIM-2 inh conf: confirmation of P. aeruginosa VIM-2 metallo-beta-lactamase inhibitors. shares compounds with VIM-2 inhibitor. purified VIM-2, nitrocefin hydrolysis, epi-absorbance. inhibition, % at 5.6 µM. hit rate 96% among 1,300. AID 2187;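 active = inhibition of the VIM-2 beta-lactamase enzyme above about 11% from the earlier first-round screen, limit read from the data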
Of the large screens only hits and unclear results are named; the others gave an inactive call (follow-up assays come after a bar, where shown).

O=C(O)CSc1nc2ccccc2s1	none
Fc1ccc(-c2ccc(/C=N/n3cnnc3)o2)cc1	VIM-2 inhibitor 18 | IMP-1 inh-2 inactive | VIM-2 FRET ctr inactive | TEM-1 counter inactive | VIM-2 inh conf 30
CCN=C1S/C(=C\c2ccc(O)c(OCC)c2)C(=O)N1CC	none
CC1CCN(CC(=O)n2c3c(c4ccccc42)CCCC3)CC1	VIM-2 inhibitor 18 | IMP-1 inh-2 inactive | VIM-2 FRET ctr inactive | TEM-1 counter inactive | VIM-2 inh conf inactive
O=C(NNC(=S)Nc1ccc(F)cc1)c1cccc([N+](=O)[O-])c1	none
O=C(O)c1ncsc1-c1ccccc1	VIM-2 inhibitor 13 | IMP-1 inh-2 inactive | VIM-2 FRET ctr 24 | TEM-1 counter inactive | VIM-2 inh conf 16
COC(=O)c1cn(NC(=O)/C=C/c2ccc(OC)c(OC)c2)c(=O)c2ccccc12	none
O=C(O)Cn1cccc1C(=O)c1ccccc1	VIM-2 inhibitor 33 | IMP-1 inh-2 inactive | VIM-2 FRET ctr 49 | TEM-1 counter inactive | VIM-2 inh conf 30
CCN(CC)C(=O)Cn1cc(C(=O)C(=O)Nc2ccc3c(c2)OCCO3)c2ccccc21	none
O=C(CC(C(=O)O)c1cccc(Cl)c1Cl)c1ccccc1 (stereo unspecified)	VIM-2 inhibitor 15 | IMP-1 inh-2 inactive | VIM-2 FRET ctr 29 | TEM-1 counter inactive | VIM-2 inh conf 18
O=[N+]([O-])c1ccc(C23CC4CC(CC(O)(C4)C2)C3)cc1	VIM-2 inhibitor 15 | IMP-1 inh-2 inactive | VIM-2 FRET ctr 34 | TEM-1 counter inactive | VIM-2 inh conf 22
CCN1CCc2nc3sc(C(=O)N4CCc5ccccc5C4)c(N)c3cc2C1	none
O=C(CCN1C(=O)/C(=C/c2ccccc2Cl)SC1=S)NCCc1ccc(O)cc1	none
O=P(CCCO)(Cc1ccccc1)Cc1ccccc1	none
CN(C)CCCSc1nc(-c2ccccc2)nc2c1CCC2	VIM-2 inhibitor 35 | IMP-1 inh-2 inactive | VIM-2 FRET ctr inactive | TEM-1 counter inactive | VIM-2 inh conf 57
COc1ccc(-n2c(=S)[nH]c3cc(C(=O)N4CCN(c5ccccc5)CC4)ccc3c2=O)c(OC)c1	none
Cc1cc(OCC(=O)NCCCn2ccnc2)c2c(C)cc(=O)oc2c1	VIM-2 inhibitor 28 | IMP-1 inh-2 inactive | VIM-2 FRET ctr inactive | TEM-1 counter inactive | VIM-2 inh conf 36
Cc1c(OCC(=O)NCCCN2CCOCC2)ccc2c3c(c(=O)oc12)CCCC3	VIM-2 inhibitor 13 | IMP-1 inh-2 inactive | VIM-2 FRET ctr inactive | TEM-1 counter inactive | VIM-2 inh conf 22
COc1ccccc1Nc1c2ccccc2nc2ccccc12	VIM-2 inhibitor 24 | IMP-1 inh-2 inactive | VIM-2 FRET ctr inactive | TEM-1 counter inactive | VIM-2 inh conf 36
COc1ccc(C)cc1Nc1c2c(nc3ccccc13)CCC2	VIM-2 inhibitor 19 | IMP-1 inh-2 inactive | VIM-2 FRET ctr inactive | TEM-1 counter inactive | VIM-2 inh conf 28
CCOc1ccc(NC(=O)CC2C(=O)N(c3ccc(OC)c(Cl)c3)C(=S)N2C2CC2)cc1 (stereo unspecified)	none
O=C(CNCc1ccccn1)N1CCc2ccccc2C1	VIM-2 inhibitor 30 | IMP-1 inh-2 inactive | VIM-2 FRET ctr inactive | TEM-1 counter inactive | VIM-2 inh conf 50
COc1ccc2[nH]c3c(c2c1)CCNC3(C)CCc1ccc(Cl)nc1 (stereo unspecified)	none
COCCn1c(SCc2nc3ccccc3c(=O)[nH]2)nc2ccccc2c1=O	none
CCn1c(-c2nn(-c3ccc(C)cc3)ccc2=O)n[nH]c1=S	VIM-2 inhibitor 14 | IMP-1 inh-2 inactive | VIM-2 FRET ctr 33 | TEM-1 counter inactive | VIM-2 inh conf 22
Cc1cccc(Nc2nc(NCCCN3CCOCC3)nc(N)c2[N+](=O)[O-])c1	VIM-2 inhibitor 14 | IMP-1 inh-2 inactive | VIM-2 FRET ctr inactive | TEM-1 counter inactive | VIM-2 inh conf 37
Cc1nn(C(C)c2n[nH]c(=S)n2-c2ccc(F)cc2)c(C)c1[N+](=O)[O-] (stereo unspecified)	none
CCOC(=O)c1cnc2ccc(OC)cc2c1Nc1ccc(N2CCN(C)CC2)cc1	VIM-2 inhibitor 76 (no result: HCV core dimer) | IMP-1 inh-2 inactive | VIM-2 FRET ctr inactive | TEM-1 counter inactive | VIM-2 inh conf 85
O=C(NNC1CC(=O)N(c2ccccc2)C1=O)c1ccccc1Cl (stereo unspecified)	none
CC(=O)C(Sc1nc(N(C)C)nc(N(C)C)n1)C(=O)Nc1ccccc1 (stereo unspecified)	none
CCN1CCN(CC(=O)n2c3c(c4ccccc42)CC(C)CC3)CC1 (stereo unspecified)	VIM-2 inhibitor 19 | IMP-1 inh-2 inactive | VIM-2 FRET ctr 28 | TEM-1 counter inactive | VIM-2 inh conf 29
Cc1cc(C)cc(NC(=O)CCN2CCCC2)c1	none
CCOC(=O)c1cnc2c(C)c(Cl)ccc2c1NCCCN1CCOCC1	VIM-2 inhibitor 16 | IMP-1 inh-2 inactive | VIM-2 FRET ctr inactive | TEM-1 counter inactive | VIM-2 inh conf 25
Cc1nn2c(-c3ccc(F)cc3)ccnc2c1Cl	VIM-2 inhibitor 59 | IMP-1 inh-2 inactive | VIM-2 FRET ctr inactive | TEM-1 counter inactive | VIM-2 inh conf 70
Cc1c(OCC(=O)NCCN2CCOCC2)ccc2c3c(c(=O)oc12)CCC3	VIM-2 inhibitor 27 | IMP-1 inh-2 inactive | VIM-2 FRET ctr inactive | TEM-1 counter inactive | VIM-2 inh conf 31
Cc1ccc(-c2nn3c(C)nnc3c3ccccc23)cc1S(=O)(=O)NCCN1CCOCC1	VIM-2 inhibitor 42 | IMP-1 inh-2 inactive | VIM-2 FRET ctr inactive | TEM-1 counter inactive | VIM-2 inh conf 58
COc1ccc(/C=C/C=N/NC(=O)COc2ccc(OC)cc2)cc1	none
COC(=O)c1c(NC(=O)c2ccccc2F)sc(C(=O)N2CCOCC2)c1C	VIM-2 inhibitor 13 | IMP-1 inh-2 inactive | VIM-2 FRET ctr inactive | TEM-1 counter inactive | VIM-2 inh conf 20
CN1CCc2c(sc(NC(=O)c3cc(Cl)sc3Cl)c2C(N)=O)C1	VIM-2 inhibitor 14 | IMP-1 inh-2 inactive | VIM-2 FRET ctr inactive | TEM-1 counter inactive | VIM-2 inh conf 21
Cc1cc2c(cc1S(=O)(=O)Nc1ccc(OC(F)(F)F)cc1)OCC(=O)N2	none
